The test system of this series is MS2 coat protein. The series is described as follows: apparent Kd, MS2 coat protein; higher = weaker binding; RNA-MaP array; FMN 200 µM where present. The method in brief:
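Green signal from SNAP-549-labelled MS2 coat protein was normalised to red-channel RNA signal and to the median Fmax of control clusters. The protein was titrated from 0.7 or 1.5 nM, doubling to 3 µM, without and then with constant ligand, over designs transcribed by stalled E. coli RNA polymerase on Illumina sequencing-chip clusters, in 100 mM Tris-HCl pH 7.5, 80 mM KCl, 4 mM MgCl2, BSA, DTT, yeast tRNA and Tween-20. The apparent Kd is the median of filtered per-cluster binding-curve fits.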

The mark [1] stands for this setting: designed as: OFF switch for flavin mononucleotide, no ligand.
Where [2] appears, read: ligand present: flavin mononucleotide, designed as: OFF switch for flavin mononucleotide.
The mark [3] stands for this setting: designed as: ON switch for flavin mononucleotide, no ligand.
The mark [4] stands for this setting: ligand present: flavin mononucleotide, designed as: ON switch for flavin mononucleotide.

“UCCUUGUCCUGAGGAUAUCCGUGGUGACCGAAAGGAGAAGGCAGGACAUGAGGAUCACCCAUGUACCCAGAAAACGUGCAGAGU”: the “apparent Kd” value is 0.0665 µM under setting [1] and 0.458 µM under setting [2].

“GGAGCACACAUUAACAUGAGGAUCACCCAUGUCACAAGACAUGAGGAUAUGGAUCCGAAAAGGAUCCAGAAGGCAUGGUGCUCC”: the “apparent Kd” value turned out to be 0.657 µM under setting [3] and 0.028 µM under setting [4].

In the case of “AUCAGCUCGUCAGGAUAUACGUCACUGCUUCAGCAGUGUGGUAAGAUCACAUGAGGAUCACCCAUGUAGAAGGGACGAGCUGAU”, the “apparent Kd” value runs as follows: under setting [1], 0.0141 µM; under setting [2], 0.268 µM.

On to “AAGAUGCGGGUAGGAUAUGGAAAUUAAUAAAGACCAGAAGGACUGGUCACACAACAUGAGGAUCACCCAUGUGUGUGUUGUGAA”, for which the “apparent Kd” value under setting [1] turned out to be 0.0119 µM and the “apparent Kd” value under setting [2] was determined as 0.0104 µM.

For “AUCAGCUCGGCAGGAUAUACAUCACUGCUUCGGCAGUGUAUUAAGAUCACAUGAGGAUCACCCAUGUAGAAGGGCCGAGCUGAU”, the “apparent Kd” value by setting is: under setting [1], 0.0341 µM; under setting [2], 0.389 µM.

Take “UGGUGAAGUGUAGGAUAUGGAGGUGGGUUUUGGCCAGAAGGACAUGAGGAUCACCCAUGUGGUAGAGGGUUGGUGGUGGCUCGU”: the “apparent Kd” value under setting [1] is 0.0239 µM and the “apparent Kd” value under setting [2] was 0.0214 µM.

Turning to “GGACGUGACAUUAACAUGAGGAUCACCCAUGUCAAAAGACAUGAGGAUAUGGAUCCGAAAAGGAUCCAGAAGGCAUGCACGUCC”, the “apparent Kd” value by setting is: under setting [3], 0.587 µM; under setting [4], 0.0371 µM.

In the case of “ACGUGUAAUACAGGAUAUGUAUUGGAUUAAUCAACCAGUUAUUAAGUAACGACAGAAGGGUAUACAUGAGGAUCACCCAUGUUA”, the “apparent Kd” value runs as follows: under setting [1], 0.0243 µM; under setting [2], 0.0202 µM.

Regarding “UCCACUGCUGAGAAGGGAUACGUCUGGUUCGCAUCAGGAUAUCGAUACAGUGCAGCAUGAGGACAUGAGGAUCACCCAUGUGUC”, the “apparent Kd” value came to 0.0216 µM under setting [3] and 0.0193 µM under setting [4].

Regarding “AUGCCUUAUGUAGGAUAUGCAUAGAGUUGCUAUGCAGAAGGACAUGAGGAUCACCCAUGUAUGUAUACCUUACAAAUCUAGCAU”, the “apparent Kd” value under setting [1] was 0.0386 µM and the “apparent Kd” value under setting [2] was 0.23 µM.

As to “GUAAAUGGUAUGGCUUCGACCACACAGGAUAUGAAAAUGUACAUGAGGAUCACCCAUGUUCUGAAUCAGAAGGGUGAUGGACGG”, the “apparent Kd” value was 0.0207 µM under setting [3] and 0.00674 µM under setting [4].

On to “GAGCUCGAUGAGAAGGGUUACAUGAGGAUCACCCAUGUCGACCUUGGCGUAACAGGAUAUCAUCGGGCUCAGUGCGUUGACACA”, for which the “apparent Kd” value amounted to 0.0292 µM under setting [1] and 0.171 µM under setting [2].

Take “AUCCGGCGUGUAGGAUAUGGAUCCGAUUAGGAUCCAGAAGGACAUGAGGAUCACCCAUGUACAUGUAAACAGUCAUCACCGGAC”: the “apparent Kd” value reads like this: under setting [1], 0.0115 µM; under setting [2], 0.136 µM.

Regarding “GGAUAGGACAGAGGAUAUACGUGCUAGAGAUACUAGCAAAAUUUCCUCACAUGAGGAUCACCCAUGUAGAAGGCUGUCCUAUCU”, the “apparent Kd” value reads like this: under setting [1], 0.0452 µM; under setting [2], 0.882 µM.

Turning to “CGUAUGUCAGGAUAUGCGUAAGCCGGUCAGGGCGAGCGGCAGCAGAAGGGACAUGAGGAUCACCCAUGUUCGGG”, the “apparent Kd” value under setting [1] was found to be 0.0646 µM and the “apparent Kd” value under setting [2] was determined as 0.0478 µM.

Consider “AUUAUGUUAGGAUAUGCUUAUGGUGGAUAGUCCAAUAUGAUGCAGAAGGGACAUGAGGAUCACCCAUGUACUGA”, for which the “apparent Kd” value is 0.0249 µM under setting [1] and 0.0273 µM under setting [2].

Consider “AAAAGACAUGAGGAUCACCCAUGUUAAGACGUGGGAGGAUAUGCAUGGCAAACAUGCUGUGCAGAAGGCCCGUGUC”, for which the “apparent Kd” value worked out at 0.0584 µM under setting [3] and 0.0231 µM under setting [4].

In the case of “AGCUGUGGCCGAGGAUAUCACGAACCAUGGAAAACCAUGGAACUCAUACAUGAGGAUCACCCAUGUGAGAAGGCGGUCUCAGCA”, the “apparent Kd” value was 0.0341 µM under setting [1] and 0.0296 µM under setting [2].

Take “GCGCUGCAGCGGUGCACGAGACAUGAGGAUCACCCAUGUGACAGAAGGGACUUGUUAAAGGUAGGUCAGGAUAUGUCUUAAAAG”: the “apparent Kd” value turned out to be 0.19 µM under setting [3] and 0.0598 µM under setting [4].

As to “UGUGUAACGGAGGAUAUAGGACUUCAACGAAGACUAGAAGGCCGAACAUGAGGAUCACCCAUGUGGUCCUCCGU”, the “apparent Kd” value under setting [1] was 0.0119 µM and the “apparent Kd” value under setting [2] was determined as 0.0149 µM.

For “AUUCCUCCUGUGAGGAUAUGCGUUUCGCACUCGUCGCAGAAGGCACAUGAGGAUCACCCAUGUGAGUUACCAAA”, the “apparent Kd” value reads like this: under setting [1], 0.0149 µM; under setting [2], 0.02 µM.

Regarding “CUCCGACAUGUAGGAUAUGCGUGGCGAAGCUAUGCAGAAGGACAUGAGGAUCACCCAUGUCUUUCCGUCUGCGUACAGACGGAG”, the “apparent Kd” value runs as follows: under setting [1], 0.0174 µM; under setting [2], 0.0573 µM.

“UGUUGUAUUACAGGAUAUCUAUGAUUUUUAUCUAGAGAAGGGUAUUCACAUGAGGAUCACCCAUGUAUAUACGAGGAAGUUGUG”: the “apparent Kd” value was found to be 0.0312 µM under setting [3] and 0.0306 µM under setting [4].

With “AAGAAGUGAGGAUAUGCUGCUCGUCACGAAAGUGAUGAGUAGCAGAAGGCACAUGAGGAUCACCCAUGUAAAGA”, the “apparent Kd” value is, setting by setting: under setting [1], 0.0369 µM; under setting [2], 0.0554 µM.

Turning to “GUAGAGUAGUGAGGAUAUACGAGAUCGAUAGAUCGGCGAUCCAAUAAUACAUGAGGAUCACCCAUGUAGAAGGCACUUCUCUAC”, the “apparent Kd” value runs as follows: under setting [1], 0.00779 µM; under setting [2], 0.116 µM.

For the sequence “CUAUUUAAUGCCUCAUGUACAUGAGGAUCACCCAUGUUAACUUAGGAUAUAUUUAUAUUGAUAGAGUAGAAGGAAGUACUAUUU”, the “apparent Kd” value is, setting by setting: under setting [1], 0.0254 µM; under setting [2], 0.0273 µM.

Turning to “GUAGCAUCAAUUAUACAUGAGGAUCACCCAUGUUACAUGGGUAAGGAUAUUGAGGUUAUUAUUGGCAAGAAGGUACUAUGCUAC”, the “apparent Kd” value runs as follows: under setting [3], 0.409 µM; under setting [4], 0.168 µM.

As for “GGUUCUAGAGGAUAUACAAACUGAUCCUCAGAGCGCCGGCCACAUGAGGAUCACCCAUGUAGAAGGUUGGAAUC”, the “apparent Kd” value runs as follows: under setting [1], 0.0203 µM; under setting [2], 0.0116 µM.

For the sequence “GCGAUGAUCGAGAAGGCCACUACAUGAGGAUCACCCAUGUCGUGGUGUAUUGGAGGAUAUCGAUCGGCGUCUUAUGAGGACAUG”, the “apparent Kd” value is, setting by setting: under setting [1], 0.00502 µM; under setting [2], 0.00826 µM.

Regarding “GGAUAUAUUACAUGAGGAUCACCCAUGUCAGAACGGGUAAUCAGAAGGUACUAUUAGAGAAAGAGUAAGGAUAUGAUUAUAUCC”, the “apparent Kd” value runs as follows: under setting [3], 0.801 µM; under setting [4], 0.165 µM.

Regarding “AAGUUAUAUACAUGAGGAUCACCCAUGUCAAAGGGAGUAAUCAGAAGGUACUAUUCAAUAAUUAGUAAGGAUAUGAAUUUUUAG”, the “apparent Kd” value by setting is: under setting [3], 0.0395 µM; under setting [4], 0.0306 µM.

As for “CUCUGACAUGAGGAUCACCCAUGUGAGGAUAUGAUGCAGCAGUGGUCUACGCUGUGCAUCAGAAGGCACAUGUG”, the “apparent Kd” value was 0.101 µM under setting [1] and 0.0334 µM under setting [2].

In the case of “GCCGGGUAGGCAGGAUAUCCUCGCGCAAACACAUGAGGAUCACCCAUGUACACAAAACGUGAUAUGGAGAAGGGCCGACCCACG”, the “apparent Kd” value under setting [3] is 0.0242 µM and the “apparent Kd” value under setting [4] amounted to 0.00566 µM.

On to “GCCGUAAGUGUGAGGAUAUACCUAUGGAUACAUAGGUAGAAGGCACAUGAGGAUCACCCAUGUUCUUAAUCGGC”, for which the “apparent Kd” value is 0.13 µM under setting [1] and 0.296 µM under setting [2].

On to “UUGAGGAAUUAAGGAUAUUGAGUACAUAUGUUUAACAUGAGGAUCACCCAUGUGGGUUGCGGUAUCGAGAAGGUAAAUUACAAG”, for which the “apparent Kd” value runs as follows: under setting [3], 0.129 µM; under setting [4], 0.133 µM.

For the sequence “AUAAUUUUAUUUUUCUAUUAUAUCAGAAGGCAUUACAUGAGGAUCACCCAUGUUUUGGAUAGUAAUGAGGAUAUGAUAUGGUUA”, the “apparent Kd” value reads like this: under setting [1], 0.0111 µM; under setting [2], 0.0283 µM.

As to “GGACGUCUCAUUAACAUGAGGAUCACCCAUGUCGAUAGACAUGAGGAUAUGGAUCCGAAUCGGAUCCAGAAGGCAUGGACGUCC”, the “apparent Kd” value came out at 1.17 µM under setting [3] and 0.0724 µM under setting [4].

In the case of “UGCCGUAGAGGAUAUACAUUGAAUUAGAUUCAUGUAAAACUACAUGAGGAUCACCCAUGUAGAAGGCUAUGGCU”, the “apparent Kd” value was found to be 0.0166 µM under setting [1] and 0.0245 µM under setting [2].

For the sequence “AAUUGACACGUAGGAUAUCGCUCUUAAUUAACACGAGAAGGACGUACAUGAGGAUCACCCAUGUUAAAUGGUGUAGAUUAGUUG”, the “apparent Kd” value by setting is: under setting [1], 0.219 µM; under setting [2], 0.599 µM.

Consider “UGCAUGUAAGGAUAUGCAACCGGCGCUCAUUCGCCGGUCAAGCAGAAGGUACAUGAGGAUCACCCAUGUGUCCG”, for which the “apparent Kd” value reads like this: under setting [1], 0.0313 µM; under setting [2], 0.139 µM.

As for “AAACAUGUCCGAGGAUAUCUGGAAACAUUUUCAAGAGAAGGCGGACAUGAGGAUCACCCAUGUCUCUCCUCAUCAACUACAAUU”, the “apparent Kd” value runs as follows: under setting [1], 0.00831 µM; under setting [2], 0.0581 µM.

For the sequence “AGUUGACGAGAAGGAUAUCCGAACCUUUAAAGAGGAGAAGGUCUAUCAACAUGAGGAUCACCCAUGUACAUCGCUCGGGUGUCC”, the “apparent Kd” value worked out at 0.0822 µM under setting [1] and 0.306 µM under setting [2].

As for “GCAUACAUUCGAGGAUAUCGGUGAACAAAUUAACGAGAAGGCGAUAGAAUGUUUAAUCUUAUAAACAUGAGGAUCACCCAUGUA”, the “apparent Kd” value by setting is: under setting [3], 0.0352 µM; under setting [4], 0.0252 µM.

Take “GUGCUCGUGUAAGGAUAUGCAGCCGUUUCGGCUGCAGAAGGUACUAUAAUACAUGAGGAUCACCCAUGUCUCUAUAAUUUGGUG”: the “apparent Kd” value runs as follows: under setting [3], 0.148 µM; under setting [4], 0.214 µM.

Take “GCGUAUUAGGUGUAGCUAGACAUUCAAGAAGGGUGAAGAACAUGAGGAUCACCCAUGUAGUUGGUACAGGAUAUUGAUUUACGC”: the “apparent Kd” value runs as follows: under setting [3], 0.897 µM; under setting [4], 0.176 µM.

As to “UGGUACAACGGAGGAUAUCAUGUAAAUACAUGAGGAUCACCCAUGUCGUACGAGAGUACGGAGAUUGAGAAGGCCGUUGUACCU”, the “apparent Kd” value runs as follows: under setting [3], 0.0257 µM; under setting [4], 0.0161 µM.

For the sequence “GUCAGCUCGUGAGGAUAUACAACACUGCUUCGGCAGUGUAUUAAGAACACAUGAGGAUCACCCAUGUAGAAGGCACGAGCUGAU”, the “apparent Kd” value turned out to be 0.00492 µM under setting [1] and 0.00608 µM under setting [2].

Broadly, the apparent Kd is the concentration giving half-maximal binding under the conditions of the assay.

(Values after the EternaBench riboswitch data.)
